These results are taken from ChEMBL document CHEMBL1154719, “Click chemistry: studies on the synthesis of novel fluorous tagged triazol-4-yl substituted quinazoline derivatives and their biological evaluation--theoretical and experimental validation” (2010).

Converted amounts (≈) assume the structure as drawn.

What all share (format): functional
Experiment [1] deals with Candida albicans. In words: Antifungal activity against Candida albicans MTCC 227 at 50 ug/ml after 48 hrs by agar cup diffusion method. As to conditions: MTCC 227, 48 h, read-out: DIZ. The gist of the method: (§1)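 Amphotericin-B reference at 50 per ml in the agar cup assay on potato dextrose agar. Plates were spread with 0.5 ml of a week-old fungal culture, incubated at 28 °C for 48 h, and inhibition zone diameter was read in mm. Acetone served as the negative control.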

The test system of experiment [2] is Saccharomyces cerevisiae. The experiment can be described thus: Antifungal activity against Saccharomyces cerevisiae MTCC 36 at 50 ug/ml after 48 hrs by agar cup diffusion method. As to conditions: MTCC 36, 48 h, read-out: DIZ. Put shortly:
as §1

The test system of experiment [3] is Rhizopus arrhizus. In words: Antifungal activity against Rhizopus oryzae MTCC 262 at 50 ug/ml after 48 hrs by agar cup diffusion method. As to conditions: MTCC 262, 48 h, read-out: DIZ. The gist of the method: as §1
For experiment [4], the system named is Aspergillus flavus. The experiment can be described thus: Antifungal activity against Aspergillus flavus MTCC 277 at 50 ug/ml after 48 hrs by agar cup diffusion method. The settings on record: MTCC 277, 48 h, read-out: DIZ. Put shortly: as §1
In experiment [5] the test system is Aspergillus niger. The experiment can be described thus: Antifungal activity against Aspergillus niger MTCC 1344 at 50 ug/ml after 48 hrs by agar cup diffusion method. As to conditions: MTCC 1344, 48 h, read-out: DIZ. The gist of the method:
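Agar cup diffusion on potato dextrose agar plates. 0.5 ml of a week-old A. niger culture spread over the solidified agar, then test solutions added to cups. Acetone served as negative control and amphotericin-B as positive control. Plates kept at 28 °C for 48 h. Read-out was inhibition zone diameter in mm.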

Experiment [6] relates to Diutina rugosa. In words: Antifungal activity against Candida rugosa NCIM 3462 at 50 ug/ml after 48 hrs by agar cup diffusion method. As to conditions: NCIM 3462, 48 h, read-out: DIZ. The gist of the method: as §1
The test system of another experiment is Bacillus subtilis. The experiment can be described thus: Antibacterial activity against Bacillus subtilis MTCC 441 by broth dilution method. Put shortly: (§2)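 MIC by broth dilution in nutrient broth. Test bacteria were kept on nutrient agar slants and subcultured in Petri dishes before testing.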
In general terms: Dilution methods test growth across graded concentrations, often in twofold steps.

Another experiment relates to Staphylococcus aureus. The experiment can be described thus: Antibacterial activity against Staphylococcus aureus MTCC 96 by broth dilution method. The gist of the method:
as §2

Experiment [7] deals with Staphylococcus epidermidis. In words: Antibacterial activity against Staphylococcus epidermidis MTCC 435 by broth dilution method. Put shortly: as §2
Another experiment has as its system Escherichia coli. In words: Antibacterial activity against Escherichia coli MTCC 443 by broth dilution method. Put shortly:
as §2

The next experiment concerns Pseudomonas aeruginosa. The experiment can be described thus: Antibacterial activity against Pseudomonas aeruginosa MTCC 741 by broth dilution method. Put shortly:
as §2

For experiment [8], the system named is Candida albicans. The experiment can be described thus: Antifungal activity against Candida albicans MTCC 227 at 30 ug/ml after 48 hrs by agar cup diffusion method. As to conditions: MTCC 227, 48 h, read-out: DIZ. Put shortly:
(§3)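 Agar cup diffusion on autoclaved potato dextrose agar plates. Each plate was spread with 0.5 ml of a week-old culture, and test solutions at 30 and 100 per ml were added to cups. Plates were held at 28 °C for 48 h, and inhibition zone diameters were read in mm. Acetone served as the solvent control and amphotericin-B as the reference.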

Experiment [9] has as its system Candida albicans. In words: Antifungal activity against Candida albicans MTCC 227 at 100 ug/ml after 48 hrs by agar cup diffusion method. As to conditions: MTCC 227, 48 h, read-out: DIZ. The gist of the method: as §3
The test system of experiment [10] is Saccharomyces cerevisiae. In words: Antifungal activity against Saccharomyces cerevisiae MTCC 36 at 30 ug/ml after 48 hrs by agar cup diffusion method. The settings on record: MTCC 36, 48 h, read-out: DIZ. Put shortly: as §3
Experiment [11] relates to Rhizopus arrhizus. The experiment can be described thus: Antifungal activity against Rhizopus oryzae MTCC 262 at 100 ug/ml after 48 hrs by agar cup diffusion method. The settings on record: MTCC 262, 48 h, read-out: DIZ. The gist of the method: as §3
Experiment [12] relates to Rhizopus arrhizus. The experiment can be described thus: Antifungal activity against Rhizopus oryzae MTCC 262 at 30 ug/ml after 48 hrs by agar cup diffusion method. As to conditions: MTCC 262, 48 h, read-out: DIZ. Put shortly:
as §3

Experiment [13] has as its system Saccharomyces cerevisiae. In words: Antifungal activity against Saccharomyces cerevisiae MTCC 36 at 100 ug/ml after 48 hrs by agar cup diffusion method. As to conditions: MTCC 36, 48 h, read-out: DIZ. The gist of the method: as §3
Experiment [14] relates to Aspergillus niger. In words: Antifungal activity against Aspergillus niger MTCC 1344 at 30 ug/ml after 48 hrs by agar cup diffusion method. The settings on record: MTCC 1344, 48 h, read-out: DIZ. Put shortly:
as §3

The subject of experiment [15] is Aspergillus niger. In words: Antifungal activity against Aspergillus niger MTCC 1344 at 100 ug/ml after 48 hrs by agar cup diffusion method. The settings on record: MTCC 1344, 48 h, read-out: DIZ. The gist of the method:
as §3

Experiment [16] has as its system Aspergillus flavus. The experiment can be described thus: Antifungal activity against Aspergillus flavus MTCC 277 at 30 ug/ml after 48 hrs by agar cup diffusion method. The settings on record: MTCC 277, 48 h, read-out: DIZ. Put shortly:
as §3

In experiment [17] the test system is Aspergillus flavus. In words: Antifungal activity against Aspergillus flavus MTCC 277 at 100 ug/ml after 48 hrs by agar cup diffusion method. The settings on record: MTCC 277, 48 h, read-out: DIZ. Put shortly:
as §3

Experiment [18] relates to Diutina rugosa. The experiment can be described thus: Antifungal activity against Candida rugosa NCIM 3462 at 30 ug/ml after 48 hrs by agar cup diffusion method. As to conditions: NCIM 3462, 48 h, read-out: DIZ. The gist of the method: as §3
In experiment [19] the test system is Diutina rugosa. In words: Antifungal activity against Candida rugosa NCIM 3462 at 100 ug/ml after 48 hrs by agar cup diffusion method. The settings on record: NCIM 3462, 48 h, read-out: DIZ. The gist of the method:
as §3

For `C[C@@H]1[C@H](O)[C@@H](C)/C=C/C=C/C=C/C=C/C=C/C=C/C=C/[C@H](O[C@@H]2O[C@H](C)[C@@H](O)[C@H](N)[C@@H]2O)C[C@@H]2O[C@](O)(C[C@@H](O)C[C@@H](O)[C@H](O)CC[C@@H](O)C[C@@H](O)CC(=O)O[C@H]1C)C[C@H](O)[C@H]2C(=O)O` [AMPHOTERICIN B], the zone of inhibition at 50 µg/mL in the experiment on Candida albicans [1] came to 23.5 mm; with Saccharomyces cerevisiae [2], 22 mm; in the experiment with Rhizopus arrhizus [3] it was 24 mm; in the experiment with Aspergillus flavus [4], 25 mm; in the experiment with Aspergillus niger [5], 25 mm; in the experiment on Diutina rugosa [6], 22 mm.
Regarding `C#CCn1c(-c2ccccc2)nc2ccccc2c1=O`, the MIC – broadly, the smallest concentration in the dilution series that meets the test's criterion for growth inhibition – against Bacillus subtilis came to 37.5 µg/mL (≈ 144 µM); against Staphylococcus aureus, 37.5 µg/mL (≈ 144 µM); in experiment [7] it was 37.5 µg/mL (≈ 144 µM); in the experiment on Escherichia coli, 75 µg/mL (≈ 288 µM); in the experiment with Pseudomonas aeruginosa, 37.5 µg/mL (≈ 144 µM). Moreover, the zone of inhibition at 30 µg/mL in the experiment on Candida albicans [8] amounted to 7 mm; in the experiment on Saccharomyces cerevisiae [10] it was 9 mm; with Rhizopus arrhizus [12], 8 mm; in the experiment on Aspergillus niger [14] it was 7 mm; in the experiment on Aspergillus flavus [16], 9 mm; in the experiment on Diutina rugosa [18], 8 mm. Moreover, the zone of inhibition at 100 µg/mL in the experiment on Candida albicans [9] worked out at 10 mm; in the experiment on Rhizopus arrhizus [11] it was 12 mm; in the experiment with Saccharomyces cerevisiae [13], 12 mm; with Aspergillus niger [15] it was 10 mm; in the experiment with Aspergillus flavus [17], 12 mm; in the experiment on Diutina rugosa [19] it was 12 mm.
